Measurements: ChEMBL document CHEMBL1149144, “Structure-based design of potent retinoid X receptor alpha agonists” (J Med Chem, 2004)
Values belong to the molecule of their own block, whether it stands above or below them.

Assays:
[1] = molecular target: T1, Retinoic acid receptor RXR-alpha (Homo sapiens, UniProt P19793); assay: Binding affinity for retinoid X receptor alpha (RXRalpha), using 9-cis-[3H]-retinoic acid
T1 sequence (P19793 whole entry): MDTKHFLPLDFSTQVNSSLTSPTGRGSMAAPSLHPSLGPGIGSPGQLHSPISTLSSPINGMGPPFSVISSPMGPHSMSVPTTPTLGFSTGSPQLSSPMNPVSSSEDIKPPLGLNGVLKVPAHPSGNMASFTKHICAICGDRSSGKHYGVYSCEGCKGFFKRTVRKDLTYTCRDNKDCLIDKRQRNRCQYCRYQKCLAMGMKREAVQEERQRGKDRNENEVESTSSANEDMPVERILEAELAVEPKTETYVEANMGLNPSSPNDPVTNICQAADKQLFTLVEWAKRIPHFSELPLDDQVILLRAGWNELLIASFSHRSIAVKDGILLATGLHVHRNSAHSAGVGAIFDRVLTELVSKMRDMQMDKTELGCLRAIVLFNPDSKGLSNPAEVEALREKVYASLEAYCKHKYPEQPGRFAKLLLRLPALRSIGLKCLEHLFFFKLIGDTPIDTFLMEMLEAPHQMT
Outline: (§1)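 Scintillation proximity binding assay; Ki from competition of 2.5 nM 9-cis-RA at RXRα and RARα, with test compound up to 10 µM.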

[2] = test system: Rattus norvegicus; assay: Antihyperglycemic activity of compound at 10 mg/kg was measured as percent glycosylated hemoglobin in vivo in rats; assay type: functional
Outline: (§2)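 Male Zucker diabetic fatty (ZDF) rats dosed orally with vehicle or compound in vehicle.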

[3] = test system: Mus musculus; assay: Antihyperglycemic activity of compound at 100 mg/kg was measured as percent glycosylated hemoglobin in vivo in mice; assay type: functional
Outline: (§3)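 Male diabetic db/db mice given vehicle or compound in vehicle orally.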

[4] = test system: Mus musculus; assay: Effect on lipid hydrolysis at 100 mg/kg was measured in vivo in mice; assay type: functional
Outline: (§4)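 Male diabetic db/db mice were given the test agent orally in vehicle, with a vehicle-only control group.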

[5] = test system: Mus musculus; assay: Antihyperglycemic activity of compound at 10 mg/kg was determined in vivo in mice; assay type: functional; outline: as §4
[6] = test system: Mus musculus; assay: Effect on lipid hydrolysis at 30 mg/kg was measured in vivo in mice; assay type: functional; outline: as §4
[7] = test system: Rattus norvegicus; assay: Effect on percent change in weight of liver to body at 10 mg/kg was measured in vivo in rats; assay type: functional; outline: as §2
[8] = test system: Mus musculus; assay: Effect on nonesterified free fatty acid at 30 mg/kg was measured in vivo in mice; assay type: functional; outline: as §3
[9] = test system: Mus musculus; assay: Effect on lipid hydrolysis at 10 mg/kg was measured in vivo in mice; assay type: functional; outline: as §4
[10] = test system: Rattus norvegicus; assay: Antihyperglycemic activity of compound at 10 mg/kg was determined in vivo in rats; assay type: functional
Outline: (§5)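 Male Zucker diabetic fatty (ZDF) rats were given the test agent orally in vehicle, with a vehicle-only control group.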

[11] = test system: Rattus norvegicus; assay: Effect on lipid hydrolysis at 30 mg/kg was measured in vivo in rats; assay type: functional; outline: as §5
[12] = molecular target: T2, Retinoic acid receptor alpha (Homo sapiens, UniProt P10276); assay: Binding affinity for retinoic acid receptor alpha (RARalpha), using 9-cis-[3H]-retinoic acid; outline: as §1
T2 sequence (P10276 whole entry): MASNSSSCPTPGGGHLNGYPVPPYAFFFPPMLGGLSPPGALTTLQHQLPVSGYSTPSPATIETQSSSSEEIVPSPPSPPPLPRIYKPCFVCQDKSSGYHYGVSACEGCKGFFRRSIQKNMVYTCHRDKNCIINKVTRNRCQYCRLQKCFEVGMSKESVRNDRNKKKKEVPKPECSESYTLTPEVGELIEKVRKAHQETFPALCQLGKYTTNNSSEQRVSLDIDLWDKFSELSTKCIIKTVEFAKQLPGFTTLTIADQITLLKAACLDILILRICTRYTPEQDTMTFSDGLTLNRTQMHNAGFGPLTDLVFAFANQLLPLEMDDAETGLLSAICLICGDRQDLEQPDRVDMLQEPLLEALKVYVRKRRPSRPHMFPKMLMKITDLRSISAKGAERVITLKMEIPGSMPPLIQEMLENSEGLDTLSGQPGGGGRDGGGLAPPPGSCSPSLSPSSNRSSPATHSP

[13] = test system: Rattus norvegicus; assay: Antihyperglycemic activity of compound at 3 mg/kg was measured as percent glycosylated hemoglobin in vivo in rats; assay type: functional; outline: as §2
[14] = test system: Mus musculus; assay: Effect on percent change in weight of liver to body at 100 mg/kg was measured in vivo in mice; assay type: functional; outline: as §3
[15] = test system: Rattus norvegicus; assay: Effect on lipid hydrolysis at 3 mg/kg was measured in vivo in rats; assay type: functional; outline: as §5
[16] = test system: Mus musculus; assay: Effect on nonesterified free fatty acid at 100 mg/kg was measured in vivo in mice; assay type: functional; outline: as §3
[17] = test system: Rattus norvegicus; assay: Effect on percent change in weight of liver to body at 3 mg/kg was measured in vivo in rats; assay type: functional; outline: as §2
[18] = test system: Mus musculus; assay: Antihyperglycemic activity of compound at 30 mg/kg was determined in vivo in mice; assay type: functional; outline: as §4
[19] = test system: Rattus norvegicus; assay: Effect on lipid hydrolysis at 10 mg/kg was measured in vivo in rats; assay type: functional; outline: as §5
[20] = test system: Rattus norvegicus; assay: Antihyperglycemic activity of compound was determined in vivo in rats; assay type: functional; outline: as §5
[21] = molecular target: T2, Retinoic acid receptor alpha; assay: Effective concentration for Retinoic acid receptor alpha activity in CV-1 cells; assay type: functional, cell-based
Outline: (§6)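 CV-1 monkey kidney cells transiently transfected with a full-length hRXRα expression vector (RXRα) or a GAL4-hRARα vector (RARα), each with an RXRα- or RARα-responsive reporter gene construct. Top concentration 10 µM; EC50 calculated from the reporter response.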

[22] = test system: Mus musculus; assay: Effect on aspartate aminotransferase release by liver at 30 mg/kg was measured in vivo in mice; assay type: functional; outline: as §3
[23] = test system: Rattus norvegicus; assay: Effect on nonesterified free fatty acid at 10 mg/kg was measured in vivo in rats; assay type: functional; outline: as §2
[24] = test system: Rattus norvegicus; assay: Antihyperglycemic activity of compound at 3 mg/kg was determined in vivo in rats; assay type: functional; outline: as §5
[25] = test system: Rattus norvegicus; assay: Antihyperglycemic activity of compound at 30 mg/kg was measured as percent glycosylated hemoglobin in vivo in rats; assay type: functional; outline: as §2
[26] = test system: Mus musculus; assay: Effect on aspartate aminotransferase release by liver at 10 mg/kg was measured in vivo in mice; assay type: functional; outline: as §3
[27] = test system: Rattus norvegicus; assay: Effect on aspartate aminotransferase release by liver at 30 mg/kg was measured in vivo in rats; assay type: functional; outline: as §2
[28] = test system: Mus musculus; assay: Effect on percent change in weight of liver to body at 10 mg/kg was measured in vivo in mice; assay type: functional; outline: as §3
[29] = molecular target: T1, Retinoic acid receptor RXR-alpha; assay: Effective concentration for Retinoid X receptor alpha activity in CV-1 cells; assay type: functional, cell-based; outline: as §6
[30] = test system: Rattus norvegicus; assay: Effect on nonesterified free fatty acid at 3 mg/kg was measured in vivo in rats; assay type: functional; outline: as §2
[31] = test system: Rattus norvegicus; assay: Effect on nonesterified free fatty acid at 30 mg/kg was measured in vivo in rats; assay type: functional; outline: as §2
[32] = test system: Rattus norvegicus; assay: Effect on aspartate aminotransferase release by liver at 3 mg/kg was measured in vivo in rats; assay type: functional; outline: as §2
[33] = test system: Rattus norvegicus; assay: Effect on aspartate aminotransferase release by liver at 10 mg/kg was measured in vivo in rats; assay type: functional; outline: as §2
[34] = test system: Mus musculus; assay: Effect on nonesterified free fatty acid at 10 mg/kg was measured in vivo in mice; assay type: functional; outline: as §3
[35] = test system: Mus musculus; assay: Effect on aspartate aminotransferase release by liver at 100 mg/kg was measured in vivo in mice; assay type: functional; outline: as §3
[36] = test system: Mus musculus; assay: Antihyperglycemic activity of compound at 100 mg/kg was determined in vivo in mice; assay type: functional; outline: as §4
[37] = test system: Mus musculus; assay: Effect on percent change in weight of liver to body at 30 mg/kg was measured in vivo in mice; assay type: functional; outline: as §3
[38] = test system: Rattus norvegicus; assay: Effect on percent change in weight of liver to body at 30 mg/kg was measured in vivo in rats; assay type: functional; outline: as §2
[39] = test system: Mus musculus; assay: Antihyperglycemic activity of compound at 30 mg/kg was measured as percent glycosylated hemoglobin in vivo in mice; assay type: functional; outline: as §3
[40] = test system: Mus musculus; assay: Antihyperglycemic activity of compound at 10 mg/kg was measured as percent glycosylated hemoglobin in vivo in mice; assay type: functional; outline: as §3
[41] = molecular target: T1, Retinoic acid receptor RXR-alpha; assay: Effective concentration for Retinoid X receptor alpha activity in CV-1 cells; Partial agonist; assay type: functional, cell-based; outline: as §6

- Ki [1]: 1500 nM
Compound: O=C1NC(=O)/C(=C/c2ccc(-c3cccc(Br)c3)o2)S1

Compound: CC1(C)CCC(C)(C)c2cc(C3CCCc4oc(/C=C/C(=O)O)cc43)ccc21 (racemic)
- Activity [2]: 7.44%
- Activity [3]: 8.51%
- Activity [4]: 62 mg/dL
- Activity [5]: 346 mg/dL
- Activity [6]: 83 mg/dL
- Activity [7]: 6.56%
- Activity [8]: 0.56 m equiv l-1
- Activity [9]: 91 mg/dL
- Activity [10]: 129 mg/dL
- Activity [11]: 1353 mg/dL
- Ki [12]: > 1000 nM
- Activity [13]: 7.75%
- Activity [14]: 9.33%
- Activity [15]: 2462 mg/dL
- Activity [16]: 0.4 m equiv l-1
- Activity [17]: 5.74%
- Activity [18]: 309 mg/dL
- Activity [19]: 2199 mg/dL
- Activity [20]: 118 mg/dL
- EC50 [21]: > 10000 nM
- Activity [22]: 116 U l-1
- Activity [23]: 0.49 m equiv l-1
- Activity [24]: 147 mg/dL
- Activity [25]: 7.04%
- Activity [26]: 137 U l-1
- Activity [27]: 136 U l-1
- Activity [28]: 8.23%
- EC50 [29]: 3 nM
- Activity [30]: 0.8 m equiv l-1
- Activity [31]: 0.38 m equiv l-1
- Activity [32]: 98 U l-1
- Activity [33]: 108 U l-1
- Activity [34]: 0.45 m equiv l-1
- Activity [35]: 158 U l-1
- Activity [36]: 233 mg/dL
- Activity [37]: 8.58%
- Activity [38]: 7.06%
- Activity [39]: 8.84%
- Activity [40]: 9.41%
- Ki [1]: 6 nM

- Ki [12]: > 1000 nM
- EC50 [21]: > 10000 nM
- EC50 [41]: 48 nM
- Ki [1]: 20 nM
Compound: COc1cc2c(cc1C1CCCc3oc(/C=C/C(=O)O)cc31)C(C)(C)CCC2(C)C (stereo not given)

Compound: CC1(C)CCC(C)(C)c2cc(C3CCCc4oc(/C=C/C(=O)O)cc43)ccc21 (stereo in doubt)
- Ki [12]: > 1000 nM
- EC50 [21]: > 10000 nM
- EC50 [29]: 5 nM
- Ki [1]: 5 nM

Compound: CC1(C)CCC(C)(C)c2cc(C3CCCc4oc(/C=C/C(=O)O)cc43)ccc21 (single isomer, unassigned)
- Ki [12]: > 1000 nM
- EC50 [21]: > 10000 nM
- EC50 [29]: 40 nM
- Ki [1]: 200 nM

Compound: CC1(C)CCC(C)(C)c2cc(-c3ccc(/C=C/C(=O)O)o3)ccc21
- Ki [12]: 93 nM
- Ki [1]: > 1000 nM

- Ki [12]: > 1000 nM
- EC50 [21]: > 10000 nM
- EC50 [29]: 60 nM
- Ki [1]: 63 nM
Compound: CC(=CC(=O)O)c1cc2c(o1)CCCC2c1ccc2c(c1)C(C)(C)CCC2(C)C (stereo not given)

- Ki [12]: > 1000 nM
- EC50 [29]: 42 nM
- Ki [1]: 158 nM
Compound: CC1(C)CCC(C)(C)c2cc(C3CCCc4oc(/C=C/C(=O)O)nc43)ccc21 (stereo not given)

- Ki [12]: > 1000 nM
- EC50 [21]: > 10000 nM
- EC50 [29]: 97 nM
- Ki [1]: 200 nM
Compound: CC1(C)CCC(C)(C)c2cc(C3CCCc4sc(CCC(=O)O)cc43)ccc21 (stereo not given)

- Ki [12]: > 1000 nM
- EC50 [21]: > 10000 nM
- EC50 [29]: 29 nM
- Ki [1]: 40 nM
Compound: Cc1cc2c(cc1C1CCCc3oc(/C=C/C(=O)O)cc31)C(C)(C)CCC2(C)C (stereo not given)
